Tests used:
[1] = molecular target: Dual specificity calcium/calmodulin-dependent 3',5'-cyclic nucleotide phosphodiesterase 1A (Homo sapiens, UniProt P54750); experiment: Inhibition of human recombinant PDE1A expressed insect sf9 cells by radiometric assay
In short: (§1)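 Human recombinant PDEs expressed in Sf9 cells, except PDE6 purified from bovine retina. Radiometric two-step method, modified from Thompson and Appleman. Five concentrations in duplicate, starting at 30 μM with 1:10 serial dilution, 1% final DMSO.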

[2] = Protein binding in human plasma at 5 uM after 5 hrs by LC-MS/MS analysis; assay type: ADME, cell-free; settings: read-out: PPB (converted)
[3] = Inhibition of PDE4 in human U937 cell lysates assessed as residual cAMP after 2.5 mins by LANCE assay
[4] = Inhibition of PDE4 in human PBMC assessed as reduction in LPS-induced TNFalpha release after 18 hrs by quantitative ELISA
[5] = Apparent permeability across apical to basolateral side in human Caco2 cells at 10 uM after 2 hrs by LC-MS/MS analysis; assay type: ADME, cell-based; settings: Caco-2
[6] = Apparent permeability across basolateral to apical side in human Caco2 cells at 10 uM after 2 hrs by LC-MS/MS analysis; assay type: ADME, cell-based; settings: Caco-2
[7] = Intrinsic clearance in human liver microsomes at 1 uM measured after 60 mins in presence NADPH by LC-MS/MS analysis; assay type: ADME, microsome; settings: read-out: CLH
In short: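 Compound at 1 μM with human liver microsomes (0.8 mg protein/mL) in Dulbecco's buffer pH 7.4, 1 mM NADPH, 37 °C, in duplicate. Sampled at 0, 5, 10, 20, 30 and 60 min, quenched with ice-cold acetonitrile, and unchanged compound measured by LC−MS/MS. No-NADPH controls; midazolam (1 μM) as phase I control.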

[8] = Intrinsic clearance in human hepatocytes assessed per million cells at 1 uM measured after 90 mins by LC-MS/MS analysis; assay type: ADME, cell-based, Hepatocyte; settings: read-out: CLH
In short: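 Compound at 1 μM with hepatocytes (1 million cells/mL) in Leibovitz L-15 at 37 °C, in duplicate. Sampled at 0, 10, 20, 30, 60 and 90 min, quenched with ice-cold acetonitrile, centrifuged, and unchanged compound measured by LC−MS/MS. Included 7-ethoxycoumarin and 7-hydroxycoumarin activity controls and cell-free medium controls.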

[9] = Metabolic stability in human lung S9 fraction assessed as compound remaining at 1 uM measured after 60 mins in presence of NADPH by LC-MS/MS analysis; assay type: ADME; settings: read-out: Stability
[10] = Metabolic stability in human plasma assessed as compound remaining at 1 uM measured after 60 mins in presence of NADPH by LC-MS/MS analysis; assay type: ADME, cell-free; settings: read-out: Stability
Rattus norvegicus = experiment: Anti-inflammatory activity in OVA-induced airway inflammation Brown Norway rat model assessed inhibition of eosinophils recruitment in bronchoalveolar lavage fluid administered intratracheally as powder formulation 2 hrs before aerosolized OVA challenge measured at 24 hrs post aerosolized OVA challenge; assay type: functional; settings: for ED50: inhaled or nasal
In short: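 Male Brown Norway rats sensitized i.p. with OVA (1 mg/rat) plus Al(OH)3 (100 mg/rat) in saline on 3 consecutive days. Challenged 2–3 weeks later with nose-only 1% OVA aerosol for 30 min. Lactose-blended dry powder (10 mg/kg total powder) insufflated intratracheally; dose taken from needle weight difference. BAL with 3 × 4 mL HBSS/EDTA/HEPES at 24 h; total and differential counts by automated counter. ED50 from fitted dose–response curve.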

Lung [11] = experiment: Cmax in Sprague-Dawley rat lung at 1 umol/kg, it administered as micronized powder measured up to 24 hrs post dose by electrospray LC-MS analysis; assay type: ADME, tissue-based; set-up: dose 1 umol/kg; settings: in vivo, inhaled_or_intranasal
In short: (§2)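 Sprague-Dawley rats (250−400 g) dosed intratracheally with micronized dry powder blended with coarse lactose, delivered by insufflator under isoflurane anaesthesia. Blood collected in heparinized tubes and spun at 1200g for 15 min. Lung sampled at 0.25, 1, 2, 4, 8, 16 and 24 h, n = 3 per time point.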

[12] = Tmax in Sprague-Dawley rat lung at 1 umol/kg, it administered as micronized powder measured up to 24 hrs post dose by electrospray LC-MS analysis; assay type: ADME, tissue-based; settings: inhaled or intranasal; in short: as §2
Lung [13] = experiment: Tlast in Sprague-Dawley rat lung at 1 umol/kg, it administered as micronized powder measured up to 24 hrs post dose by electrospray LC-MS analysis; assay type: ADME, tissue-based; settings: in vivo, inhaled_or_intranasal; in short: as §2
Lung [14] = experiment: AUClast in Sprague-Dawley rat lung at 1 umol/kg, it administered as micronized powder measured up to 24 hrs post dose by electrospray LC-MS analysis; assay type: ADME, tissue-based; settings: in vivo, inhaled_or_intranasal; in short: as §2
[15] = Half life in Sprague-Dawley rat lung at 1 umol/kg, it administered as micronized powder measured up to 24 hrs post dose by electrospray LC-MS analysis; assay type: ADME, tissue-based; settings: inhaled or intranasal; in short: as §2
Plasma [16] = experiment: Cmax in Sprague-Dawley rat plasma at 1 umol/kg, it administered as micronized powder measured up to 24 hrs post dose by electrospray LC-MS analysis; assay type: ADME, cell-free; set-up: dose 1 umol/kg; settings: inhaled_or_intranasal; in short: as §2
[17] = Tmax in Sprague-Dawley rat plasma at 1 umol/kg, it administered as micronized powder measured up to 24 hrs post dose by electrospray LC-MS analysis; assay type: ADME, cell-free; settings: inhaled or intranasal; in short: as §2
Plasma [18] = experiment: Tlast in Sprague-Dawley rat plasma at 1 umol/kg, it administered as micronized powder measured up to 24 hrs post dose by electrospray LC-MS analysis; assay type: ADME, cell-free; settings: inhaled_or_intranasal; in short: as §2
[19] = Ratio of drug uptake in Sprague-Dawley rat lung to plasma at 1 umol/kg, it administered as micronized powder measured up to 8 hrs post dose by electrospray LC-MS analysis; assay type: ADME; settings: other tissue, inhaled_or_intranasal
[20] = MRTlast in Sprague-Dawley rat plasma at 1 umol/kg, it administered as micronized powder measured up to 24 hrs post dose by electrospray LC-MS analysis; assay type: ADME, cell-free; settings: inhaled or intranasal; in short: as §2
[21] = molecular target: cGMP-dependent 3',5'-cyclic phosphodiesterase (Homo sapiens, UniProt O00408); experiment: Inhibition of human recombinant PDE2A expressed insect sf9 cells by radiometric assay; in short: as §1
[22] = molecular target: cGMP-inhibited 3',5'-cyclic phosphodiesterase 3A (Homo sapiens, UniProt Q14432); experiment: Inhibition of human recombinant PDE3A expressed insect sf9 cells by radiometric assay; in short: as §1
[23] = Inhibition of bovine retina PDE6 expressed insect sf9 cells by radiometric assay; set-up: species or system Bos taurus
[24] = molecular target: High affinity cAMP-specific and IBMX-insensitive 3',5'-cyclic phosphodiesterase 8A (Homo sapiens, UniProt O60658); experiment: Inhibition of human recombinant PDE8A1 expressed insect sf9 cells by radiometric assay; in short: as §1
[25] = molecular target: High affinity cGMP-specific 3',5'-cyclic phosphodiesterase 9A (Homo sapiens, UniProt O76083); experiment: Inhibition of human recombinant PDE9A2 expressed insect sf9 cells by radiometric assay; in short: as §1
[26] = molecular target: cAMP and cAMP-inhibited cGMP 3',5'-cyclic phosphodiesterase 10A (Homo sapiens, UniProt Q9Y233); experiment: Inhibition of human recombinant PDE10A2 expressed insect sf9 cells by radiometric assay; in short: as §1
[27] = molecular target: Voltage-gated inwardly rectifying potassium channel KCNH2 (Homo sapiens, UniProt Q12809); experiment: Inhibition of human ERG at 1 uM
Cytochrome P450 3A4 = Cytochrome P450 3A4 (Homo sapiens, UniProt P08684); experiment: Binding affinity to human liver microsomes CYP3A4 at 1 uM; assay type: ADME
In short: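 Off-target screening panel of about 400 receptors, enzymes and ion channels, run at 1 μM. Result expressed as % binding.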

Lung [28] = experiment: Drug uptake in Sprague-Dawley rat lung at 1 umol/kg, it administered as micronized powder measured at 24 hrs post dose by electrospray LC-MS analysis; assay type: ADME, tissue-based; settings: in vivo, inhaled_or_intranasal; in short: as §2

Sequence of High affinity cAMP-specific and IBMX-insensitive 3',5'-cyclic phosphodiesterase 8A (O60658 whole entry): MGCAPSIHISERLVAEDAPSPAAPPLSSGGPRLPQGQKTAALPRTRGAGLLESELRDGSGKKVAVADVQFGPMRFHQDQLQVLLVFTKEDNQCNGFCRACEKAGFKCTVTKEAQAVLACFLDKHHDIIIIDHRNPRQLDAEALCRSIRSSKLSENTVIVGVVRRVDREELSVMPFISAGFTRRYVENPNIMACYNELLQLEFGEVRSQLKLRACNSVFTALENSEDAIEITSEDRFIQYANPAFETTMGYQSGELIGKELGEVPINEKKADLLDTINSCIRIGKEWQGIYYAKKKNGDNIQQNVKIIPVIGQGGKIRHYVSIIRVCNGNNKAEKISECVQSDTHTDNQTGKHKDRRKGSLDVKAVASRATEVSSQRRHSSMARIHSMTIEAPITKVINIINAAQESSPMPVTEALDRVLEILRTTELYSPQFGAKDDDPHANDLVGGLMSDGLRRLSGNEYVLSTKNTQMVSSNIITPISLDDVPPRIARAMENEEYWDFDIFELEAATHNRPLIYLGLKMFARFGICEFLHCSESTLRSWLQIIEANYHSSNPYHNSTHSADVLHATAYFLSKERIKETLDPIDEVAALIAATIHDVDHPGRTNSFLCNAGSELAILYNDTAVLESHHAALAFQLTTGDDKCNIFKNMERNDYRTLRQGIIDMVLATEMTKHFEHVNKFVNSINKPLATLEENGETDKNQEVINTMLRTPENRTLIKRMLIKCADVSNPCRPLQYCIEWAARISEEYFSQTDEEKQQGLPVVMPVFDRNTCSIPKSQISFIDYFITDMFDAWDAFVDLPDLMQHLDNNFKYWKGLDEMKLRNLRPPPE
Sequence of cAMP and cAMP-inhibited cGMP 3',5'-cyclic phosphodiesterase 10A (Q9Y233 whole entry): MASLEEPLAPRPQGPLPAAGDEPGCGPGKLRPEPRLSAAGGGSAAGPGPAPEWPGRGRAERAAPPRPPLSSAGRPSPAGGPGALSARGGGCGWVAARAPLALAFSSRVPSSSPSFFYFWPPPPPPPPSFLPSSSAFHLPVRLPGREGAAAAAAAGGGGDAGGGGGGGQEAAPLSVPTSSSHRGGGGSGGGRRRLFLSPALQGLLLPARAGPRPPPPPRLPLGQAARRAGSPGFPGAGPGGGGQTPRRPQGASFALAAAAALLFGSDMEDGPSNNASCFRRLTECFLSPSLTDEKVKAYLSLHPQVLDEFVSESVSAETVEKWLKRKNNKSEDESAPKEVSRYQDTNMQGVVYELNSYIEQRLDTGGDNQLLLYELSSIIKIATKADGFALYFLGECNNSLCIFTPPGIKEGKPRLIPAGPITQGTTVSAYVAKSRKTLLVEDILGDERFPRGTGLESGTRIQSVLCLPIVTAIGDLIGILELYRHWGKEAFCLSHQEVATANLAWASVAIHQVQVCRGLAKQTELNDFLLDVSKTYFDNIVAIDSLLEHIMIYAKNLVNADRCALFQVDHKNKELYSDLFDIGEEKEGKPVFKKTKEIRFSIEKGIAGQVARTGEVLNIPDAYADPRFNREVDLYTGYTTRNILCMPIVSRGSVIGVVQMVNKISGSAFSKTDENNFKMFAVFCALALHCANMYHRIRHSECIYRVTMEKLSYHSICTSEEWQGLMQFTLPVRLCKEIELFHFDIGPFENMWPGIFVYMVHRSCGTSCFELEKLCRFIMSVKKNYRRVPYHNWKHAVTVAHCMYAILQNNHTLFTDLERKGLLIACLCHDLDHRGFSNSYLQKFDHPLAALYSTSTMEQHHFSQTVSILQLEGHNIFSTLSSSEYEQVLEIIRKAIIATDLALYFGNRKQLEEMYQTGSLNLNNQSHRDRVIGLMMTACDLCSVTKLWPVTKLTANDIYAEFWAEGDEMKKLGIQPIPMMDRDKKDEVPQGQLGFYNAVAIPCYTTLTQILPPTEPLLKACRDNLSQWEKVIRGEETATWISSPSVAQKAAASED
Sequence of cGMP-dependent 3',5'-cyclic phosphodiesterase (O00408 whole entry): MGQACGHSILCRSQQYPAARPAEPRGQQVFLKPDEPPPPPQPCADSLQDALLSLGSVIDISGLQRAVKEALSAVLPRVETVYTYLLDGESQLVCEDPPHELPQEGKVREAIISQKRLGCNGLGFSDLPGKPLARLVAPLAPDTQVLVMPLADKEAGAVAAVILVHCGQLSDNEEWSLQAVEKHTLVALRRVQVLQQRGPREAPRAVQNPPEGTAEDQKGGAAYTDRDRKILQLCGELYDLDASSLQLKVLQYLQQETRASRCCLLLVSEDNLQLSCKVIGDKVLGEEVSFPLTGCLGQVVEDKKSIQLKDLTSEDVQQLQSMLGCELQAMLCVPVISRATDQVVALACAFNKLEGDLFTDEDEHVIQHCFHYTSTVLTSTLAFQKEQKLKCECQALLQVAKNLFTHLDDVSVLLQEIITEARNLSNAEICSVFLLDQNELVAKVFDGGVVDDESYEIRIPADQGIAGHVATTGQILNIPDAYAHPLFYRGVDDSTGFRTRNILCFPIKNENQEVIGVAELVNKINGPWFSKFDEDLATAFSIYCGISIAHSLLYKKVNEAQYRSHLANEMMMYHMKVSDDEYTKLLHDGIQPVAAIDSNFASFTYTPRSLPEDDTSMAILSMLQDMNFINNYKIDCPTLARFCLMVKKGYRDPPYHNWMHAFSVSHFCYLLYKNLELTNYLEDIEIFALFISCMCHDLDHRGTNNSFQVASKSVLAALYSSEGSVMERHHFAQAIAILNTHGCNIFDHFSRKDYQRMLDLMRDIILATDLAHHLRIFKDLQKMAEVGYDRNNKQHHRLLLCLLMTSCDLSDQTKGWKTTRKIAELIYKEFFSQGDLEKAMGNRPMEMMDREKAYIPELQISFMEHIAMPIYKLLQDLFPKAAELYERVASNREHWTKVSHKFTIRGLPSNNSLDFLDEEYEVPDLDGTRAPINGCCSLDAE
Sequence of Cytochrome P450 3A4 (P08684 whole entry): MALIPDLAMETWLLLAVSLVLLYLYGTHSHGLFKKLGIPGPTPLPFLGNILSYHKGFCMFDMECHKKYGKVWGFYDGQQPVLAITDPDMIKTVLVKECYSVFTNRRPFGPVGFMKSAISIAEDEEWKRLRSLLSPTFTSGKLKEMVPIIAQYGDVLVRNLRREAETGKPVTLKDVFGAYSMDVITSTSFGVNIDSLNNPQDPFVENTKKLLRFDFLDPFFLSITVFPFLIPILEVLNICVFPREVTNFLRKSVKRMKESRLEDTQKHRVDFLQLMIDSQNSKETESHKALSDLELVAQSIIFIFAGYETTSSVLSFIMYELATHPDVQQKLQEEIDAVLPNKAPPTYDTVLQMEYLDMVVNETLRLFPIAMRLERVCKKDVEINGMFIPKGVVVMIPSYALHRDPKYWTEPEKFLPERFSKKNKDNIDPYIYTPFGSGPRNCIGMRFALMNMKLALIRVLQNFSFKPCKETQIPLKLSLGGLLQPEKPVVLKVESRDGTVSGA
Sequence of Voltage-gated inwardly rectifying potassium channel KCNH2 (Q12809 whole entry): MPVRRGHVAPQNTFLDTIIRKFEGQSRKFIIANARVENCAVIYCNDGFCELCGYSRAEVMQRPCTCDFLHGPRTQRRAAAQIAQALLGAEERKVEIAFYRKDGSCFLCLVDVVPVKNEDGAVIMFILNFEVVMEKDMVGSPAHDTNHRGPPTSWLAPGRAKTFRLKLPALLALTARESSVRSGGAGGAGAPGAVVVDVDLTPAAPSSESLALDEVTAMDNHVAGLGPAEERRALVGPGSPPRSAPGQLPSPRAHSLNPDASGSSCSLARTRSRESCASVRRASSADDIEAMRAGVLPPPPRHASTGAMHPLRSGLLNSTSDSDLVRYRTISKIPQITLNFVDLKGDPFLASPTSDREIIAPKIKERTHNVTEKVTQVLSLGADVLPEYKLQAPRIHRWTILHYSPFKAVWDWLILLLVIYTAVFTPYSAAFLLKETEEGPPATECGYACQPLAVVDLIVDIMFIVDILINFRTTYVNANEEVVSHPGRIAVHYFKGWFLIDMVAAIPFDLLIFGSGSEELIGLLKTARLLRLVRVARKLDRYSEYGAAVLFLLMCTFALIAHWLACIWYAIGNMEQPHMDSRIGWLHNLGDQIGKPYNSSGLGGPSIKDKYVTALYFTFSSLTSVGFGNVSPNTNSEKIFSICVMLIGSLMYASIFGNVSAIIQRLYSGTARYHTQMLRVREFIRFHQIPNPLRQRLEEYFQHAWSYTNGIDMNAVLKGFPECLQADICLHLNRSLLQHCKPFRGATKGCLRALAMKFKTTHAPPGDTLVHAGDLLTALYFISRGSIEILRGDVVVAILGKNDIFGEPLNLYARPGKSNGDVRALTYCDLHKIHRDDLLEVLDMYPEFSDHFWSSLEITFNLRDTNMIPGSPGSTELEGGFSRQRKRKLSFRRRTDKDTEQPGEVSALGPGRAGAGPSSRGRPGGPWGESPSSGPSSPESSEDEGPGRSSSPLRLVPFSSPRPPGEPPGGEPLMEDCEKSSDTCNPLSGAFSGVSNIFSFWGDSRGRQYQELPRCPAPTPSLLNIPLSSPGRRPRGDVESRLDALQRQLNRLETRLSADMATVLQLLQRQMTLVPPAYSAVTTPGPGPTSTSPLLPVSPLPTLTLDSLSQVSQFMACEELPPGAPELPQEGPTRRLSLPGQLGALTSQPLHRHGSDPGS
Sequence of High affinity cGMP-specific 3',5'-cyclic phosphodiesterase 9A (O76083 whole entry): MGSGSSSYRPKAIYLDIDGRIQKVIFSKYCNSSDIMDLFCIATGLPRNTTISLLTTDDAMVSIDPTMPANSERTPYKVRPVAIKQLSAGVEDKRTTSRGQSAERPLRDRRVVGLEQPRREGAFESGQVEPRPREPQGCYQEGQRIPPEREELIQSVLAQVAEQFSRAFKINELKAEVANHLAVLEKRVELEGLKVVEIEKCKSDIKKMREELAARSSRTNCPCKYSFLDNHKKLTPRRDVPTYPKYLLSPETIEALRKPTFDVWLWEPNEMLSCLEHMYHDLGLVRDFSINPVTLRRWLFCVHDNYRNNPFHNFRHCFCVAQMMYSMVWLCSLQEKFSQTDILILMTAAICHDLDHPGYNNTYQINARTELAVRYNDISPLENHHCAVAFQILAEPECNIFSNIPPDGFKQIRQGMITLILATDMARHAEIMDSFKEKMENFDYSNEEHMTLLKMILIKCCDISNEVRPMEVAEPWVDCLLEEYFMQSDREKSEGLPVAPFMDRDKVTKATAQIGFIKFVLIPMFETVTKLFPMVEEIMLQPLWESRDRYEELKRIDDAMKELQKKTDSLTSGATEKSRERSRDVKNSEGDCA

IC50 [1] [µM] | fraction unbound at 5 h, 5 µM [2] | IC50 [3] [pM] | IC50 [4] [pM] | Papp A→B at 2 h, 10 µM [5] [×10⁻⁶ cm/s] | Papp B→A at 2 h, 10 µM [6] [×10⁻⁶ cm/s] | microsomal CLint at 1 µM [7] [µL/min/mg] | hepatocyte CLint at 1 µM [8] [µL/min/1e6 cells] | remaining at 1 h, 1 µM [9] [%] | remaining at 1 h, 1 µM [10] [%] | Cmax (Lung [11]) [nmol/g] | Tmax [12] [min] | Tlast (Lung [13]) [h] | AUClast (Lung [14]) [nmol·h/g] | half-life [15] [min] | Cmax (Plasma [16]) [pmol/g] | Tmax [17] [min] | Tlast (Plasma [18]) [h] | Structure (SMILES) | inhibition (Rattus norvegicus) | ED50 (Rattus norvegicus) [µmol/kg] | further results
25.6 | 0.0035 | 37.8 | 32 | 0.48 | 10.2 | 591 | 95.5 | 71.1 | 108 | 16.24 | 4.98 | 24 | 49.65 | 311 | 20.65 | 4.98 | 8 | CN(C)C(=O)c1cccc(S(=O)(=O)N2CCC[C@H]2C(=O)O[C@@H](Cc2c(Cl)c[n+]([O-])cc2Cl)c2ccc(OC(F)F)c(OCC3CC3)c2)c1 (relative stereo) | Dose-dependent effect | 0.1 | Ratio [19]: 2261; MRT last at 24 h [20]: 64.8 min; IC50 [21]: > 30 µM; IC50 [22]: > 30 µM; IC50 [23]: > 30 µM; IC50 [24]: 17 µM; IC50 [25]: > 30 µM; IC50 [26]: 4.03 µM; inhibition (INH) [27]: Not Active; Activity (Cytochrome P450 3A4): 73%; Drug uptake (Lung [28]): 0.128 nmol/g
7.4 | 0.0021 | 53 | 19 | 0.42 | 3.18 | 287 | 82.5 | 70.2 | 98 | 16.06 | 15 | 24 | 65.27 | 263 | 9.8 | 4.98 | 8 | CN(C)C(=O)c1cccc(S(=O)(=O)N2CCS[C@H]2C(=O)O[C@@H](Cc2c(Cl)c[n+]([O-])cc2Cl)c2ccc(OC(F)F)c(OCC3CC3)c2)c1 | Dose-dependent effect | 0.04 | Ratio [19]: 5152; MRT last at 24 h [20]: 79.8 min; IC50 [21]: > 30 µM; IC50 [22]: 6.21 µM; IC50 [23]: 5.78 µM; IC50 [24]: 3.56 µM; IC50 [25]: > 30 µM; IC50 [26]: 0.81 µM; inhibition (INH) [27]: Not Active; Activity (Cytochrome P450 3A4): 84%; Drug uptake (Lung [28]): 0.22 nmol/g
